In ChEMBL document CHEMBL3098013, “Novel pyrazole integrated 1,3,4-oxadiazoles: synthesis, characterization and antimicrobial evaluation” (2014):
≈ marks a conversion by molar mass, not a printed value.

How the values were obtained:
Format in all cases: functional
[1] = tested on: Fusarium verticillioides; assay: Antimicrobial activity against Fusarium moniliforme MTCC 156 after 48 hrs by microdilution method; settings: MTCC 156, 48 h
Outline: (§1)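 The minimal inhibitory concentration was determined by dilution, alongside minimal bactericidal concentration for bacterial strains and minimal fungicidal concentration for fungal strains. Tests were run in six replicates, and the value is the mean of at least three determinations.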

[2] = tested on: Fusarium oxysporum; assay: Antimicrobial activity against Fusarium oxysporum MTCC 284 after 48 hrs by microdilution method; settings: MTCC 284, 48 h; outline: as §1
[3] = tested on: Aspergillus niger; assay: Antimicrobial activity against Aspergillus niger MTCC 281 after 48 hrs by microdilution method; settings: MTCC 281, 48 h; outline: as §1
[4] = tested on: Aspergillus flavus; assay: Antimicrobial activity against Aspergillus flavus MTCC 873 after 48 hrs by microdilution method; settings: MTCC 873, 48 h; outline: as §1
[5] = tested on: Klebsiella pneumoniae; assay: Antimicrobial activity against Klebsiella pneumoniae MTCC 3384 after 24 hrs by microdilution method; settings: MTCC 3384, 24 h; outline: as §1
[6] = tested on: Escherichia coli; assay: Antimicrobial activity against Escherichia coli MTCC 724 after 24 hrs by microdilution method; settings: MTCC 724, 24 h; outline: as §1
[7] = tested on: Staphylococcus aureus; assay: Antimicrobial activity against Staphylococcus aureus MTCC 96 after 24 hrs by microdilution method; settings: MTCC 96, 24 h; outline: as §1
[8] = tested on: Bacillus cereus; assay: Antimicrobial activity against Bacillus cereus MTCC 8372 after 24 hrs by microdilution method; settings: MTCC 8372, 24 h; outline: as §1
[9] = tested on: Fusarium verticillioides; assay: Antimicrobial activity against Fusarium moniliforme MTCC 156 at 100 ug/ml after 48 hrs by disc diffusion method; settings: MTCC 156, 48 h, read-out: DIZ
Outline: (§2)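 Agar diffusion read-out is the diameter of the inhibition zone in mm. Each test was run in six replicates and reported as mean ± standard deviation, taken from at least three determinations.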

[10] = tested on: Fusarium verticillioides; assay: Antimicrobial activity against Fusarium moniliforme MTCC 156 at 50 ug/ml after 48 hrs by disc diffusion method; settings: MTCC 156, 48 h, read-out: DIZ; outline: as §2
[11] = tested on: Fusarium oxysporum; assay: Antimicrobial activity against Fusarium oxysporum MTCC 284 at 100 ug/ml after 48 hrs by disc diffusion method; settings: MTCC 284, 48 h, read-out: DIZ; outline: as §2
[12] = tested on: Fusarium oxysporum; assay: Antimicrobial activity against Fusarium oxysporum MTCC 284 at 50 ug/ml after 48 hrs by disc diffusion method; settings: MTCC 284, 48 h, read-out: DIZ; outline: as §2
[13] = tested on: Aspergillus niger; assay: Antimicrobial activity against Aspergillus niger MTCC 281 at 100 ug/ml after 48 hrs by disc diffusion method; settings: MTCC 281, 48 h, read-out: DIZ; outline: as §2
[14] = tested on: Aspergillus niger; assay: Antimicrobial activity against Aspergillus niger MTCC 281 at 50 ug/ml after 48 hrs by disc diffusion method; settings: MTCC 281, 48 h, read-out: DIZ; outline: as §2
[15] = tested on: Aspergillus flavus; assay: Antimicrobial activity against Aspergillus flavus MTCC 873 at 100 ug/ml after 48 hrs by disc diffusion method; settings: MTCC 873, 48 h, read-out: DIZ; outline: as §2
[16] = tested on: Aspergillus flavus; assay: Antimicrobial activity against Aspergillus flavus MTCC 873 at 50 ug/ml after 48 hrs by disc diffusion method; settings: MTCC 873, 48 h, read-out: DIZ; outline: as §2
[17] = tested on: Klebsiella pneumoniae; assay: Antimicrobial activity against Klebsiella pneumoniae MTCC 3384 at 100 ug/ml after 24 hrs by disc diffusion method; settings: MTCC 3384, 24 h, read-out: DIZ; outline: as §2
[18] = tested on: Escherichia coli; assay: Antimicrobial activity against Escherichia coli MTCC 724 at 100 ug/ml after 24 hrs by disc diffusion method; settings: MTCC 724, 24 h, read-out: DIZ; outline: as §2
[19] = tested on: Klebsiella pneumoniae; assay: Antimicrobial activity against Klebsiella pneumoniae MTCC 3384 at 50 ug/ml after 24 hrs by disc diffusion method; settings: MTCC 3384, 24 h, read-out: DIZ; outline: as §2
[20] = tested on: Escherichia coli; assay: Antimicrobial activity against Escherichia coli MTCC 724 at 50 ug/ml after 24 hrs by disc diffusion method; settings: MTCC 724, 24 h, read-out: DIZ; outline: as §2
[21] = tested on: Staphylococcus aureus; assay: Antimicrobial activity against Staphylococcus aureus MTCC 96 at 100 ug/ml after 24 hrs by disc diffusion method; settings: MTCC 96, 24 h, read-out: DIZ; outline: as §2
[22] = tested on: Staphylococcus aureus; assay: Antimicrobial activity against Staphylococcus aureus MTCC 96 at 50 ug/ml after 24 hrs by disc diffusion method; settings: MTCC 96, 24 h, read-out: DIZ; outline: as §2
[23] = tested on: Bacillus cereus; assay: Antimicrobial activity against Bacillus cereus MTCC 8372 at 100 ug/ml after 24 hrs by disc diffusion method; settings: MTCC 8372, 24 h, read-out: DIZ; outline: as §2
[24] = tested on: Bacillus cereus; assay: Antimicrobial activity against Bacillus cereus MTCC 8372 at 50 ug/ml after 24 hrs by disc diffusion method; settings: MTCC 8372, 24 h, read-out: DIZ; outline: as §2

| SMILES | MFC [1] [µg/mL] | MIC [1] [µg/mL] | MFC [2] [µg/mL] | MIC [2] [µg/mL] | MFC [3] [µg/mL] | MIC [3] [µg/mL] | MFC [4] [µg/mL] | MIC [4] [µg/mL] | MBC [5] [µg/mL] | MIC [5] [µg/mL] | MBC [6] [µg/mL] | MIC [6] [µg/mL] | MBC [7] [µg/mL] | MIC [7] [µg/mL] | MBC [8] [µg/mL] | MIC [8] [µg/mL] | zone of inhibition at 100 µg/mL [9] [mm] | zone of inhibition at 50 µg/mL [10] [mm] | zone of inhibition at 100 µg/mL [11] [mm] | zone of inhibition at 50 µg/mL [12] [mm] | also measured |
| --- | --- | --- | --- | --- | --- | --- | --- | --- | --- | --- | --- | --- | --- | --- | --- | --- | --- | --- | --- | --- | --- |
| Cc1c(-c2nnc(-c3ccccc3)o2)c(-c2ccccc2)nn1-c1ccccc1 | 290 (≈ 766 µM) | 55 (≈ 145 µM) | 275 (≈ 727 µM) | 50 (≈ 132 µM) | 270 (≈ 713 µM) | 45 (≈ 119 µM) | 280 (≈ 740 µM) | 40 (≈ 106 µM) | 220 (≈ 581 µM) | 30 (≈ 79.3 µM) | 260 (≈ 687 µM) | 40 (≈ 106 µM) | 240 (≈ 634 µM) | 35 (≈ 92.5 µM) | 230 (≈ 608 µM) | 35 (≈ 92.5 µM) | 6 | 4 | 8 | 3 | zone of inhibition at 100 µg/mL [13]: 8 mm; zone of inhibition at 50 µg/mL [14]: 5 mm; zone of inhibition at 100 µg/mL [15]: 8 mm; zone of inhibition at 50 µg/mL [16]: 4 mm; zone of inhibition at 100 µg/mL [17]: 14 mm; zone of inhibition at 100 µg/mL [18]: 6 mm; zone of inhibition at 50 µg/mL [19]: 6 mm; zone of inhibition at 50 µg/mL [20]: 5 mm; zone of inhibition at 100 µg/mL [21]: 7 mm; zone of inhibition at 50 µg/mL [22]: 6 mm; zone of inhibition at 100 µg/mL [23]: 9 mm; zone of inhibition at 50 µg/mL [24]: 5 mm |
| COc1ccc(-c2nn(-c3ccccc3)c(C)c2-c2nnc(-c3ccccc3)o2)cc1 | 290 (≈ 710 µM) | 40 (≈ 97.9 µM) | 280 (≈ 685 µM) | 40 (≈ 97.9 µM) | 275 (≈ 673 µM) | 45 (≈ 110 µM) | 270 (≈ 661 µM) | 50 (≈ 122 µM) | 260 (≈ 637 µM) | 35 (≈ 85.7 µM) | 240 (≈ 588 µM) | 35 (≈ 85.7 µM) | 240 (≈ 588 µM) | 40 (≈ 97.9 µM) | 240 (≈ 588 µM) | 50 (≈ 122 µM) | 6 | 3 | 6 | 4 | zone of inhibition at 100 µg/mL [13]: 6 mm; zone of inhibition at 50 µg/mL [14]: 2 mm; zone of inhibition at 100 µg/mL [15]: 8 mm; zone of inhibition at 50 µg/mL [16]: 2 mm; zone of inhibition at 100 µg/mL [17]: 9 mm; zone of inhibition at 100 µg/mL [18]: 14 mm; zone of inhibition at 50 µg/mL [19]: 4 mm; zone of inhibition at 50 µg/mL [20]: 8 mm; zone of inhibition at 100 µg/mL [21]: 8 mm; zone of inhibition at 50 µg/mL [22]: 4 mm; zone of inhibition at 100 µg/mL [23]: 9 mm; zone of inhibition at 50 µg/mL [24]: 4 mm |
| Cc1c(-c2nnc(-c3ccc(Cl)cc3)o2)c(-c2ccccc2)nn1-c1ccccc1 | 300 (≈ 727 µM) | 55 (≈ 133 µM) | 275 (≈ 666 µM) | 40 (≈ 96.9 µM) | 215 (≈ 521 µM) | 25 (≈ 60.6 µM) | 230 (≈ 557 µM) | 30 (≈ 72.7 µM) | 220 (≈ 533 µM) | 30 (≈ 72.7 µM) | 235 (≈ 569 µM) | 35 (≈ 84.8 µM) | 250 (≈ 606 µM) | 45 (≈ 109 µM) | 240 (≈ 581 µM) | 40 (≈ 96.9 µM) | 8 | 6 | 8 | 4 | zone of inhibition at 100 µg/mL [13]: 24 mm; zone of inhibition at 50 µg/mL [14]: 9 mm; zone of inhibition at 100 µg/mL [15]: 16 mm; zone of inhibition at 50 µg/mL [16]: 14 mm; zone of inhibition at 100 µg/mL [17]: 12 mm; zone of inhibition at 100 µg/mL [18]: 12 mm; zone of inhibition at 50 µg/mL [19]: 6 mm; zone of inhibition at 50 µg/mL [20]: 10 mm; zone of inhibition at 100 µg/mL [21]: 10 mm; zone of inhibition at 50 µg/mL [22]: 5 mm; zone of inhibition at 100 µg/mL [23]: 8 mm; zone of inhibition at 50 µg/mL [24]: 4 mm |
| Cc1c(-c2nnc(-c3ccccc3)o2)c(-c2ccc([N+](=O)[O-])cc2)nn1-c1ccccc1 | 275 (≈ 649 µM) | 45 (≈ 106 µM) | 280 (≈ 661 µM) | 40 (≈ 94.5 µM) | 290 (≈ 685 µM) | 40 (≈ 94.5 µM) | 290 (≈ 685 µM) | 50 (≈ 118 µM) | 180 (≈ 425 µM) | 25 (≈ 59 µM) | 190 (≈ 449 µM) | 25 (≈ 59 µM) | 150 (≈ 354 µM) | 20 (≈ 47.2 µM) | 150 (≈ 354 µM) | 20 (≈ 47.2 µM) | 14 | 5 | 10 | 8 | zone of inhibition at 100 µg/mL [13]: 12 mm; zone of inhibition at 50 µg/mL [14]: 8 mm; zone of inhibition at 100 µg/mL [15]: 14 mm; zone of inhibition at 50 µg/mL [16]: 6 mm; zone of inhibition at 100 µg/mL [17]: 12 mm; zone of inhibition at 100 µg/mL [18]: 18 mm; zone of inhibition at 50 µg/mL [19]: 9 mm; zone of inhibition at 50 µg/mL [20]: 9 mm; zone of inhibition at 100 µg/mL [21]: 18 mm; zone of inhibition at 50 µg/mL [22]: 10 mm; zone of inhibition at 100 µg/mL [23]: 20 mm; zone of inhibition at 50 µg/mL [24]: 14 mm |
